Calls of active or inactive are those of the source. No cut-off for these calls is given here.
Columns and labels:
[1] = target: T1, Glucosyltransferase-S (Streptococcus mutans serotype c (strain ATCC 700610 / UA159)) (UniProt P49331); assay: Inhibition of Wild-type Streptococcus mutans UA159 glucosyltransferase D at 50 uM by coomassie blue staining based SDS-PAGE method
T1 sequence (whole entry): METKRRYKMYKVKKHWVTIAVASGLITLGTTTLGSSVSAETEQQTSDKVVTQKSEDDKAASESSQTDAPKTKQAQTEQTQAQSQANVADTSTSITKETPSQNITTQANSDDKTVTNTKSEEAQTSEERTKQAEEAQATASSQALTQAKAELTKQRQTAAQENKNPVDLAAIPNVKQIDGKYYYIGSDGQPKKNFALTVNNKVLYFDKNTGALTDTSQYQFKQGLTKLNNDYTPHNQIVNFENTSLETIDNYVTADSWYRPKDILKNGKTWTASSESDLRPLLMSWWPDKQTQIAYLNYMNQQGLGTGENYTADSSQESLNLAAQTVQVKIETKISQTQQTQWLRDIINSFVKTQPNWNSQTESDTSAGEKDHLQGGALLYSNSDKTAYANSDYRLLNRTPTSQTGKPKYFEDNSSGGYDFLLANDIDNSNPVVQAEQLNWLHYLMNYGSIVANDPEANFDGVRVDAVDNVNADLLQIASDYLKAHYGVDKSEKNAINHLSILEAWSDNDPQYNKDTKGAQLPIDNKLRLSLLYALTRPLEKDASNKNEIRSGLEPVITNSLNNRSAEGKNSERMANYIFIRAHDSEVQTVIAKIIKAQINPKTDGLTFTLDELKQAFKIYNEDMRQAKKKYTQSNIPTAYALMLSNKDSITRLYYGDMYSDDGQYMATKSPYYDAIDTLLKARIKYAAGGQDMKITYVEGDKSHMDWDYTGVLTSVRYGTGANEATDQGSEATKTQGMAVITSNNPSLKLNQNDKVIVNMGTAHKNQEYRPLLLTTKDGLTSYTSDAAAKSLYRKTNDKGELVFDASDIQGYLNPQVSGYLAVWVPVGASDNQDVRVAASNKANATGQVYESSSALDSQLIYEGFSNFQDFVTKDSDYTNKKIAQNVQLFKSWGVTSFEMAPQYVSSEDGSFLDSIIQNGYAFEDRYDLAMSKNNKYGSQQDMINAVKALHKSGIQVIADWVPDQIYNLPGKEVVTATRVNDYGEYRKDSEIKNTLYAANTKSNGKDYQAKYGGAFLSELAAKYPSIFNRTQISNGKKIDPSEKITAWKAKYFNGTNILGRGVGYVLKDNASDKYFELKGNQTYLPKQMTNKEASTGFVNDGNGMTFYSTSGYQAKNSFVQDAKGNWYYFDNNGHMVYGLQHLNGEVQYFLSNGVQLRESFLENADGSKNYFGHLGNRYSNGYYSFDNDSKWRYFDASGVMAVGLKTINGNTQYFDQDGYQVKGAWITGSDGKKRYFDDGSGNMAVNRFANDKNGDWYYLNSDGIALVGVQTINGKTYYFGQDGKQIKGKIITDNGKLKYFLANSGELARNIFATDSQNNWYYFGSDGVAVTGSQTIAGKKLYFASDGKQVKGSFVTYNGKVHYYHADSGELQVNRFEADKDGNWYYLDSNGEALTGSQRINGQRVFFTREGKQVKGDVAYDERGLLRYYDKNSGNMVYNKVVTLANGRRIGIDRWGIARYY
Summary of the method: (§1)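 Compound (50 µM) added to overnight S. mutans UA159 wild-type cultures; Gtfs collected and concentrated from supernatants, run on SDS-PAGE in duplicate; one gel Coomassie blue stained for protein levels.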

[2] = target: T2, Glucosyltransferase-SI (Streptococcus mutans serotype c (strain ATCC 700610 / UA159)) (UniProt P13470); assay: Inhibition of Wild-type Streptococcus mutans UA159 glucosyltransferase C at 50 uM by coomassie blue staining based SDS-PAGE method; summary of the method: as §1
T2 sequence (whole entry): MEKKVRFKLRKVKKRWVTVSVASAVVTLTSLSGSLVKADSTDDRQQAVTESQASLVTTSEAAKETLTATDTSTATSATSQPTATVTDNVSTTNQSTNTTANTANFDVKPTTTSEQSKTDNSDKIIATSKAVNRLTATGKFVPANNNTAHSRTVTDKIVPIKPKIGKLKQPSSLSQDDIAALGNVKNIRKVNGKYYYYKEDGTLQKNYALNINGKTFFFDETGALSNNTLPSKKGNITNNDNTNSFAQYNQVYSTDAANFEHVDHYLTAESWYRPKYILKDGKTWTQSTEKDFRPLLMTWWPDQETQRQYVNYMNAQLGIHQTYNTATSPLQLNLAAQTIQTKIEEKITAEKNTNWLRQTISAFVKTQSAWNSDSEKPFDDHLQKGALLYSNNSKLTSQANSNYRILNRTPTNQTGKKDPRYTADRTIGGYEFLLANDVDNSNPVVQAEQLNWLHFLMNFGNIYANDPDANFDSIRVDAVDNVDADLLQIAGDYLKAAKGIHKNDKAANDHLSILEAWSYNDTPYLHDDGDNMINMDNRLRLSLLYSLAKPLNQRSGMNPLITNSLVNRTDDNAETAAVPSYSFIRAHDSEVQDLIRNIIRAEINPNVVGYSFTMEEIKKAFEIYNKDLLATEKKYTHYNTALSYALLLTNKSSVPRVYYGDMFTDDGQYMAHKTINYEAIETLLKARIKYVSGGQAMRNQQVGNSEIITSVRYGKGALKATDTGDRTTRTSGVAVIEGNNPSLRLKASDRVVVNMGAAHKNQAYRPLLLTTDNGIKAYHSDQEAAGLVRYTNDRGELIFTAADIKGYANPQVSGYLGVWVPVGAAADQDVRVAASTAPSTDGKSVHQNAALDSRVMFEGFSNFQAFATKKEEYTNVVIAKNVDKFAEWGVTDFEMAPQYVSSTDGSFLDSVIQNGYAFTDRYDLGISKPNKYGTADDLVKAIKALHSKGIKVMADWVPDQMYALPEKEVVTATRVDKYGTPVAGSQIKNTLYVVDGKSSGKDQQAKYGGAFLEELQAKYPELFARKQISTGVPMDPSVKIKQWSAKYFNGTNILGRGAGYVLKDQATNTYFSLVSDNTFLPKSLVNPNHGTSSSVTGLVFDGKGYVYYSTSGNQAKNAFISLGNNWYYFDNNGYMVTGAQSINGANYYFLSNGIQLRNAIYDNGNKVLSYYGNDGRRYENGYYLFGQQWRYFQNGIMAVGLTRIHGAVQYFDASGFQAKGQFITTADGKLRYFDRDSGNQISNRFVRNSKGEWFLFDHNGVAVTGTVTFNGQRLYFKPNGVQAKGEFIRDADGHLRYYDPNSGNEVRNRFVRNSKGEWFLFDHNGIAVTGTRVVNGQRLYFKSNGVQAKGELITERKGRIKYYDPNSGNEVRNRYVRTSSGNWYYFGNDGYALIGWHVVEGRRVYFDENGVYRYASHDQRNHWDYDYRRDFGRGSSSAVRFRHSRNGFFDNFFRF

[3] = test system: Streptococcus mutans; assay: Selectivity index, ratio of growth inhibition IC50 for Streptococcus mutans UA159 to biofilm inhibition IC50 for Streptococcus mutans UA159

Row | Structure (SMILES) | inhibition [1] | inhibition [2] | Ratio IC50 [3]
1 | O=C(/C=C/c1cc(O)c(O)cc1O)c1ccccc1O (stereo in doubt; 18c) | Active | Active | –
2 | O=C(/C=C/c1ccc(O)cc1O)c1cccc(O)c1 (stereo in doubt; 9a) | Active | Active | –

More lines, main results first:

Row | inhibition [1] | inhibition [2] | Structure (SMILES) | Ratio IC50 [3]
3 | Active | Active | O=C(/C=C/c1ccc(O)cc1O)c1ccc(O)cc1 | 6.6
4 | Active | Active | O=C(/C=C\c1ccc(O)cc1O)c1cccc(O)c1 | 10.6
5 | Active | Active | O=C(/C=C\c1ccc(O)cc1O)c1ccc(O)cc1 | 10.1
